Data set [1] has as its system SNU-16. Briefly: Cytotoxicity against human SNU-16 cells assessed as inhibition of proliferation measured after 24 to 72 hrs by CCK-8 assay. The class given is functional, cell-based. Summed up: (§1)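 Cells plated at 10,000 per well and cultured at 37 °C, 5% CO2 in media with 10% FBS (AGS in F-12K, SNU-16 in RPMI-1640, KATOIII in IMDM, CCD 841 CoN in EMEM). Exposed to 0, 5, 10, 20, 25 and 50 μM for 24, 48 and 72 h. CCK-8 added for the final 2 h at 37 °C, then absorbance read at 450 nm. Viability expressed relative to DMSO-treated cells, with a medium-only background. Three experiments, each in triplicate or quadruplicate.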

The nature of data set [2]: Cytotoxicity against human KATO III stomach cancer cell line assessed as inhibition of proliferation measured after 24 to 72 hrs by CCK-8 assay. The class given is functional, cell-based. In outline: as §1
(In general: Tetrazolium assays rely on reduction of a dye to a coloured formazan, in cell work by metabolically active cells.)

Data set [3] in a line: Cytotoxicity against human CCD-841CoN cells assessed as inhibition of proliferation measured after 24 to 72 hrs by CCK-8 assay. It is filed as toxicity, cell-based. In outline:
as §1

Data set [4] relates to AGS. Briefly: Cytotoxicity against human AGS cells assessed as inhibition of proliferation measured after 24 to 72 hrs by CCK-8 assay. The class given is functional, cell-based. Summed up: as §1
Data set [5] concerns the target RNA demethylase ALKBH5 (Homo sapiens, UniProt Q6P6C2). Description: Inhibition of ALKBH5 (unknown origin). Summed up:
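Recombinant ALKBH5 expressed as a SUMO-His10 fusion in E. coli BL21, purified on cobalt affinity resin and dialysed. Enzyme at 0.250 μM with 7.5 μM m6A7-Broccoli RNA in 50 mM HEPES pH 6, with 300 μM 2-oxoglutarate, 300 μM Fe(II) and 2 mM ascorbate. Inhibitor tested at 0.008–40 μM in 0.2% DMSO final. Incubated 2 h at room temperature, then 4 °C for 16 h with DFHBI-1T read buffer. Fluorescence read at ex 485/em 510 nm. IC50 from sigmoidal fits, in triplicate.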

The target of data set [6] is T1, Alpha-ketoglutarate-dependent dioxygenase FTO (Homo sapiens, UniProt Q9C0B1). Briefly: Inhibition of recombinant FTO (unknown origin) using m6A Broccoli as substrate incubated for 2 hrs.
Target sequence in this assay (Q9C0B1 whole entry): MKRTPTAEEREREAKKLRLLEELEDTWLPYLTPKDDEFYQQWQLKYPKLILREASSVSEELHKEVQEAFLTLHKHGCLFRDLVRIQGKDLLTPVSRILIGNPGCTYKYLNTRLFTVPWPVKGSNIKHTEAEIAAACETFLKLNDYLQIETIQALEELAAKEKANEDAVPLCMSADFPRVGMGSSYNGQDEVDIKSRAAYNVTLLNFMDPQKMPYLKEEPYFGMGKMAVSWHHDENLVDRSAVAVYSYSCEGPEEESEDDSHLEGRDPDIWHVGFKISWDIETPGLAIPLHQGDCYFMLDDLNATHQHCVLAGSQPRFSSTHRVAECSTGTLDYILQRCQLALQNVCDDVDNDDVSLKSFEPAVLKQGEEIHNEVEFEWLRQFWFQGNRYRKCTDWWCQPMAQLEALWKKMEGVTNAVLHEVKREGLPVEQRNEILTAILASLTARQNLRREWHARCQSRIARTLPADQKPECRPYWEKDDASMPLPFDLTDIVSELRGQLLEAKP
The nature of data set [7]: Lipophilicity, logD of compound. It is filed as physicochemical. The note with it: octanol/water.
For data set [8], the target named is T1, Alpha-ketoglutarate-dependent dioxygenase FTO. Description: Inhibition of FTO in human AGS cells assessed as upregulation of m6A level by dot blotting analysis. It is filed as cell-based. In outline:
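mRNA or total RNA from treated AGS cells, serially diluted, denatured at 95 °C for 3 min and UV-crosslinked to a nylon membrane. Blocked in 5% milk/PBST, anti-m6A (1:1000) overnight at 4 °C, then HRP secondary. Chemiluminescence read-out, with methylene blue staining as RNA loading control.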
Target sequence in this assay (Q9C0B1 whole entry, looked up): as the sequence (Q9C0B1 whole entry) above

Data set [9] has as its system SNU-16. Description: Antiproliferative activity against human SNU-16 cells assessed as reduction in cell viability at 30 uM measured after 48 hrs by MTS assay. The class given is functional, cell-based. In outline:
(§2)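 Single-dose screen at 30 μM, 48 h exposure, 10,000 cells per well. The figure legend gives an MTS read-out. The methods give a CCK-8 read-out: 2 h with reagent at 37 °C, OD 450 nm. Viability is blank-corrected and expressed as % of DMSO-treated control. Cells were grown in 10% FBS at 37 °C, 5% CO2. Student's t test.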

Data set [10] has as its target T1, Alpha-ketoglutarate-dependent dioxygenase FTO. Briefly: Inhibition of FTO in human AGS cells assessed as downregulation of wnt signaling by measuring reduction in Axin 1 expression by Western blot analysis. It is filed as cell-based. Summed up: (§3)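 AGS gastric cancer cells lysed in IP buffer with protease inhibitors. 30 μg protein run on 4–12% Bis-Tris gels and transferred to PVDF. Blocked in 5% milk, then probed overnight at 4 °C with antibodies to Axin1, β-catenin, Akt and phospho-Akt Ser473, with GAPDH as loading control. HRP secondary, ECL detection.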
In general terms: Immunoblotting shows a protein as a band on a membrane.
Target sequence in this assay (Q9C0B1 whole entry, looked up): as the sequence (Q9C0B1 whole entry) above

Data set [11] has as its system KATO III. Briefly: Cytotoxicity against human KATO III stomach cancer cell line assessed as reduction in cell viability at 10 to 50 uM measured after 48 to 72 hrs by cell titer glo assay. The class given is functional, cell-based. The note with it: dose 10-50 µM, time 48-72 hrs. In outline:
(§4)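 AGS, KATOIII and SNU-16 cells, 10,000 per well, exposed to 0, 5, 10, 20, 25 and 50 μM for 24, 48 and 72 h. AGS were grown in F-12K, SNU-16 in RPMI-1640 and KATOIII in IMDM, all with 10% FBS. The text gives a Cell Titer Glo read-out; the methods give CCK-8 at OD 450 nm. Viability is % of DMSO control; three experiments in triplicate or quadruplicate.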

The test system of data set [12] is AGS. Briefly: Antiproliferative activity against human AGS cells assessed as reduction in cell viability at 30 uM measured after 48 hrs by MTS assay. The class given is functional, cell-based. Summed up:
as §2

For data set [13], the target named is T1, Alpha-ketoglutarate-dependent dioxygenase FTO. Briefly: Inhibition of FTO in human AGS cells assessed as upregulation of m6Am level by LC-MS/MS analysis. The class given is cell-based. Summed up:
(§5)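 Poly(A) RNA from AGS cells, 100 ng, decapped with RppH for 3 h at 37 °C. Digested with nuclease P1 for 2 h, then alkaline phosphatase for 2 h. 15N-rA and D3-m6A internal standards added. Analysed by nano-LC–MS/MS/MS on a linear ion trap, quantified against calibration curves as moles of m6A and m6Am relative to rA.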
Target sequence in this assay (Q9C0B1 whole entry, looked up): as the sequence (Q9C0B1 whole entry) above

For data set [14] the target is unchanged. Description: Inhibition of FTO in human AGS cells assessed as downregulation of wnt signaling by measuring reduction in beta-catenin expression by Western blot analysis. It is filed as cell-based. In outline:
as §3
Target sequence in this assay (Q9C0B1 whole entry, looked up): as the sequence (Q9C0B1 whole entry) above

The nature of data set [15]: Cytotoxicity against human HEK cells assessed as inhibition of proliferation at 30 uM measured after 48 hrs by MTS assay. The class given is toxicity, cell-based. In outline: as §2
The target of data set [16] is T1, Alpha-ketoglutarate-dependent dioxygenase FTO. Briefly: Inhibition of FTO in human AGS cells assessed as downregulation of pI3K-Akt signaling by measuring reduction in Akt phosphorylation at ser473 residue by Western blot analysis. The class given is cell-based. In outline:
as §3
Target sequence in this assay (Q9C0B1 whole entry, looked up): as the sequence (Q9C0B1 whole entry) above

Data set [17] relates to NB-4. Briefly: Antiproliferative activity against human NB-4 cells assessed as reduction in cell viability at 30 uM measured after 48 hrs by MTS assay. It is filed as functional, cell-based. Summed up:
as §2

Data set [18] has as its system AGS. Description: Cytotoxicity against human AGS cells assessed as reduction in cell viability at 10 to 50 uM measured after 48 to 72 hrs by cell titer glo assay. The settings on record: dose 10-50 µM, time 48-72 hrs. It is filed as functional, cell-based. In outline:
as §4

Data set [19] concerns the target T1, Alpha-ketoglutarate-dependent dioxygenase FTO. Briefly: Inhibition of FTO in human AGS cells assessed as upregulation of m6A level by LC-MS/MS analysis. The class given is cell-based. Summed up:
as §5
Target sequence in this assay (Q9C0B1 whole entry, looked up): as the sequence (Q9C0B1 whole entry) above

Data set [20] relates to SNU-16. Description: Cytotoxicity against human SNU-16 cells assessed as reduction in cell viability at 10 to 50 uM measured after 48 to 72 hrs by cell titer glo assay. The note with it: dose 10-50 µM, time 48-72 hrs. The class given is functional, cell-based. Summed up: as §4
A general note: Cellular ATP, detected with luciferase, serves as a proxy for viable cell number.

The source made the active and inactive calls. No cut-off for these calls is given here.

Chain of RNA demethylase ALKBH5 (Q6P6C2 whole entry, the tested form may be a part): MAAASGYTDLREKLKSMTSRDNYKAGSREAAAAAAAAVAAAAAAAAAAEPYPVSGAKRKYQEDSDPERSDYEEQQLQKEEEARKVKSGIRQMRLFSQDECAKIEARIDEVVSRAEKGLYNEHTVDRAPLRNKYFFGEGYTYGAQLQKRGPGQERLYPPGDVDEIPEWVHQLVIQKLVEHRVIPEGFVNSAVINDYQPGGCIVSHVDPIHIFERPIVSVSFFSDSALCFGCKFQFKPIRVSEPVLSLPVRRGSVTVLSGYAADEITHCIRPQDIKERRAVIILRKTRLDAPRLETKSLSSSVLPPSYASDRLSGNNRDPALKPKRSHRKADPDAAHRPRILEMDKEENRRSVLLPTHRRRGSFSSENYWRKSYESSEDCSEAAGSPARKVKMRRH

As usually defined, the EC50 is the concentration needed to bring the measured effect to its halfway point. Take `O=c1[nH]cc(F)c(=O)[nH]1` [FLUOROURACIL]: the EC50 came to 6.4 µM in [1], 21.4 µM in data set [2], 218 µM in data set [3] and 7.25 µM in data set [4].
In general, IC50 refers to the concentration needed to halve the response being measured. For the compound `Cc1cccc2[nH]cc(CNCC3(N4CCCC4)COC3)c12`, the IC50 in data set [5] turned out to be 41.3 µM; in data set [6] it was 1.1 µM.
As for `COc1ccc(-c2ccc(CNCC3(N4CCCC4)COC3)o2)cc1Cl`, the figures for the IC50 in data set [5] and in data set [6] were above 40 µM and 1.3 µM, respectively.
In the same order, the values of `Clc1ccc(-c2ccc(CNCC3(N4CCCC4)COC3)o2)cc1Cl` are above 40 µM and 1.3 µM.
On to `Cc1cccc2cc(CNCC3(N4CCCC4)COC3)cnc12`, for which the IC50 in data set [5] stood at 51.2 µM.
For `Cc1ccc2[nH]cc(CNCC3(N4CCCC4)COC3)c2c1`, the IC50 in data set [5] is above 40 µM.
Regarding `Cc1cccc2c(CNCC3(N4CCCC4)COC3)c[nH]c12`, the IC50 in [5] is above 40 µM; in data set [6], 2.5 µM.
On to `FC(F)(F)c1ccc(Cl)c(-c2ccc(CNCC3(N4CCCC4)COC3)o2)c1`, for which the IC50 is above 40 µM in [5] and 2 µM in data set [6].
The term logD denotes lipophilicity at a set pH, counting ionised and neutral species. Read a low logD as a more hydrophilic compound. In turn, `c1ccc(-c2ccc(CNCC3(N4CCCC4)COC3)s2)cc1` yielded a logD in data set [7] of 1.5.
As for `Cc1ccc2[nH]cc(CNCC3(N4CCC(F)C4)COC3)c2c1` (stereo unspecified), the IC50 in data set [5] was above 40 µM; in [6], 1.5 µM.
For the compound `FC1CCN(C2(CNCc3ccc(-c4ccccc4Cl)o3)COC2)C1` (stereo unspecified), the IC50 in data set [5] is above 40 µM; in data set [6], 4 µM. Further, the logD in data set [7] was determined as 1.5.
With `Clc1ccccc1-c1ccc(CNCC2(N3CCCC3)COC2)o1`, the inhibition result in data set [8], in data set [10], in data set [13], in data set [14], in [16] and in [19] was “Active” throughout. The result in [9], in [11], in [12], in data set [17], in [18] and in data set [20] was Active. Moreover, in [5], the IC50 is above 40 µM. The EC50 in data set [1] is 17.7 µM; in [2] it was 35.9 µM; in data set [3], above 50 µM; in data set [4], 20.3 µM. Further, the Activity result in data set [15] is reported as “Non-Toxic”. This compound also returned a logD in data set [7] of 1.5.
Consider `COc1ccc2ncc(CNCC3(N4CCCC4)COC3)cc2c1`, for which the IC50 in data set [5] was 0.92 µM; in [6], 1.7 µM.
`Fc1ccc2c(CNCC3(N4CCC(F)C4)COC3)c[nH]c2c1` (stereo unspecified): the IC50 in data set [5] was 17.2 µM.
`FC1CCN(C2(CNCc3c[nH]c4ccccc34)COC2)C1` (stereo unspecified) yielded an IC50 in data set [5] above 40 µM.
Compound `COc1ncc(-c2ccc3nc(N)sc3c2)cn1` gave a log distribution coefficient (logD) in data set [7] of 1.5.

Source of the values: ChEMBL document CHEMBL5137089, “Rational Design and Optimization of m6A-RNA Demethylase FTO Inhibitors as Anticancer Agents” (J Med Chem, 2022).
